Data set [1] in a line: Drug level in New Zealand white rabbit ipsialateral eye vitreous humor at 2 mg/ml, administered via ivt injection at late time point measured up to 100 hrs by LC-MS/MS analysis. Type of data set: ADME, tissue-based, Oryctolagus cuniculus. To be noted: ipsilateral eye vitreous humor, topical or ocular, read-out: Drug uptake. The method in brief:
(§1)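 Male New Zealand White rabbits (10 weeks old, ~2 kg) received one 50 μL intravitreal injection per eye of peptide at 2 mg/mL in 50 mM sodium phosphate, pH 7.2. Animals were sacrificed at 15 min, 1, 4, 8, 24, 48 and 96 h (3 per time point). Whole vitreous was homogenized, clarified, 0.2 μm filtered and assayed by LC-MS/MS, with a lower limit of detection of 1 ng/mL in vitreous.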

Data set [2] is described as follows: Half life in human plasma at 4 uM measured up to 24 hrs by LC-MS/MS analysis. It is filed as ADME, cell-free. In short, it runs like this: (§2)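 Peptide from a 0.16 mM DMSO stock was added to human, rat or mouse plasma (final 4 μM) or to homogenized human vitreous (final 1 μM), with internal standard. Samples were incubated at 37 °C for up to 24 h and extracted with water/acetonitrile/methanol 1:3:3.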

The next data set has as its system Cynomolgus monkey. Description: Toxicity in cynomolgus monkey at 1.25 ug administered as systemic dose. To be noted: in vivo. Set-up: species or system Macaca fascicularis.
Data set [3] in a line: Half life in Sprague-Dawley rat at 5 mg/kg, iv by LC-MS/MS analysis. Type of data set: ADME, organism-based. The conditions noted are these: in vivo. The method in brief:
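Groups of 2 male Sprague-Dawley rats were dosed IV at 5 mg/kg. Serial tail-vein blood was drawn into EDTA at 5–240 min, and plasma peptide was quantified by LC-MS/MS against 16–4000 ng/mL calibration lines in rat plasma. AUC was calculated by the trapezoidal method.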

The nature of data set [4]: Plasma clearance in Sprague-Dawley rat at 5 mg/kg, iv measured up to 240 mins post dose by LC-MS/MS analysis. Type of data set: ADME, organism-based. The method in brief:
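Male Sprague-Dawley rats, 2 per group, given 5 mg/kg intravenously. Blood sampled through tail-vein cannulae at 5, 10, 20, 30, 60, 120, 180 and 240 min into EDTA tubes and spun to plasma.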

Data set [5] in a line: Drug level in New Zealand white rabbit ipsialateral eye vitreous humor at 2 mg/ml, administered via ivt injection at early time point measured up to 100 hrs by LC-MS/MS analysis. To be noted: ipsilateral eye vitreous humor, topical or ocular, read-out: Drug uptake. It is filed as ADME, tissue-based, Oryctolagus cuniculus. The method in brief:
as §1

Data set [6] can be described thus: Half life in human vitreous humor at 1 uM measured up to 24 hrs by LC-MS/MS analysis. Type of data set: ADME, tissue-based. The method in brief: as §2
For data set [7], the system named is Rattus norvegicus. Kind of data set: Toxicity in rat at 125 ug administered as systemic dose. The conditions noted are these: in vivo.
Data set [8] concerns Rattus norvegicus. Description: Antiinflammatory activity in ip dosed Sprague-Dawley rat carrageenan-induced paw edema model assessed as inhibition of edema pretreated for 15 mins followed by carrageenan challenge measured up to 6 hrs. It is filed as functional, organism-based. In short, it runs like this:
(§3)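 Male Sprague-Dawley rats received peptide IP (30, 10 or 3 mg/kg), or indomethacin IP at 5 mg/kg, 15 min before subplantar carrageenan. Paw volume was followed over time against a vehicle group.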
(In the carrageenan paw model, swelling and tenderness develop within hours.)

Data set [9] has as its system Rattus norvegicus. Description: Antiinflammatory activity in Sprague-Dawley rat assessed as inhibition carrageenan-induced paw edema at 30 mg/kg, ip pretreated for 15 mins followed by carrageenan challenge measured at 6 hrs post carrageenan challenge. Type of data set: functional. The method in brief: as §3
The test system of data set [10] is Rattus norvegicus. Kind of data set: Antiinflammatory activity in Sprague-Dawley rat assessed as inhibition carrageenan-induced paw edema at 30 mg/kg, ip pretreated for 15 mins followed by carrageenan challenge measured at 2 hrs post carrageenan challenge. Type of data set: functional. The method in brief: as §3
The next data set has as its system Mus musculus. Kind of data set: Antidiabetic activity in STZ-induced diabetic C57BL/6J mouse model assessed as reduction in retinal vascular permeability at 100 ug administered 4 times via ivt measured at 8 weeks post diabetes onset relative to control. Type of data set: functional. The method in brief:
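Diabetes was induced with STZ in male C57BL/6J mice. Peptide was given as repeated intravitreal injections (4 × 100 μg). Retinal permeability was read as FITC-BSA extravasation 8 weeks after diabetes onset and compared with vehicle-treated diabetic mice. The anti-VEGFR2 antibody DC101 (6.2 μg/eye, single dose) served as positive control.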

Data set [11] addresses T1, Complement C1s subcomponent (Homo sapiens, UniProt P09871).
T1 sequence (P09871 whole entry): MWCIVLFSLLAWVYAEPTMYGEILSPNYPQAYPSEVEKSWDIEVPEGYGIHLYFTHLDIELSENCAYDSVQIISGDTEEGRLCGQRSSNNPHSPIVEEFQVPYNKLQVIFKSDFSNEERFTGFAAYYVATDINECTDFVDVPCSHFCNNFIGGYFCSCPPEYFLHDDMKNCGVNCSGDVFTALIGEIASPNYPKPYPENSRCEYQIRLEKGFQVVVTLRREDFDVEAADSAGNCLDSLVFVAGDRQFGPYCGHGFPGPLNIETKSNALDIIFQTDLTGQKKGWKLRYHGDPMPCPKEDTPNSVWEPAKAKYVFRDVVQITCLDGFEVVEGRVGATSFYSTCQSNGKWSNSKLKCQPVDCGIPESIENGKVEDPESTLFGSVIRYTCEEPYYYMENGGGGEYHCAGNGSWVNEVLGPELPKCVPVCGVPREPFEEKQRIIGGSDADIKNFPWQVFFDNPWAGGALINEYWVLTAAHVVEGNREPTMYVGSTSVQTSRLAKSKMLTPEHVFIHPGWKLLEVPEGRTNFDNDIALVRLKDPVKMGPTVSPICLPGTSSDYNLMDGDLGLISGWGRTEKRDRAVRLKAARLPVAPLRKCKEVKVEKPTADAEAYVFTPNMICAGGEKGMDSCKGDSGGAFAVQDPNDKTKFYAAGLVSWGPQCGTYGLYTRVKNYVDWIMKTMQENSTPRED
Description: Inhibition of recombinant human C-terminal 6His-tagged complement component C1s (1 to 688 residues) expressed in mouse NS0 cells using fluorogenic Z-Lys-SBzl peptide as substrate after 5 mins by fluorescence based assay. The method in brief: (§4)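 Human serine proteases were assayed with substrates and conditions set by each supplier's recommendations. Peptides were first screened at 50 μM. Where inhibition was detected, Ki was determined from activity across peptide concentrations using a tight-binding rate equation.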

Data set [12] deals with Rattus norvegicus. Kind of data set: Antiinflammatory activity in Sprague-Dawley rat assessed as inhibition carrageenan-induced paw edema at 30 mg/kg, ip pretreated for 15 mins followed by carrageenan challenge measured at 1 hr post carrageenan challenge. It is filed as functional. The method in brief: as §3
Another data set concerns the target Coagulation factor X (Homo sapiens, UniProt P00742). Description: Inhibition of recombinant human C-terminal 10His-tagged factor Xa (24 to 488 residues) expressed in baculovirus derived insect sf21 cells using fluorogenic Mca-RPKPVE-Nval-WRK(Dnp)-NH2 peptide as substrate by fluorescence based assay. The method in brief:
as §4

Data set [13] can be described thus: Aqueous solubility of the compound in buffer. It is filed as physicochemical.
Data set [14] has as its target Plasma kallikrein (Homo sapiens, UniProt P03952). Description: Inhibition of human plasma kallikrein using fluorogenic H-Pro-Phe-Arg-AMC peptide as substrate preincubated for 15 mins followed by substrate addition measured by fluorescence-based assay. To be noted: read-out: Ki(app).
A short description of data set [15]: Drug level in New Zealand white rabbit contralateral eye vitreous humor at 2 mg/ml, administered via ivt injection by LC-MS/MS analysis. It is filed as ADME, tissue-based, Oryctolagus cuniculus. The conditions noted are these: in vivo, topical_or_ocular.
For data set [16], the target named is Plasma kallikrein (Rattus norvegicus, UniProt P14272). Description: Inhibition of recombinant Sprague-Dawley rat plasma kallikrein using fluorogenic H-Pro-Phe-Arg-AMC peptide as substrate preincubated for 15 mins followed by substrate addition measured by fluorescence-based assay. The conditions noted are these: read-out: Ki(app).

The term half-life denotes the time in which the quantity being followed falls by half. For orientation: clearance means a measure of how efficiently the substance is removed, as volume per time. In the case of `CC(=O)N[C@H]1CSCc2cc3cc(c2)CSC[C@H](NC(=O)[C@H](CCCCNC(=N)N)NC(=O)[C@H](Cc2ccc(O)cc2)NC(=O)[C@@H]2CCN2C(=O)[C@H](Cc2ccccc2)NC(=O)[C@H](CO)NC1=O)C(=O)N[C@@H](C)CN[C@@H](Cc1cnc[nH]1)C(=O)N[C@@H](CCC(N)=O)C(=O)N[C@@H](CC(=O)O)C(=O)N[C@@H](CC(C)C)C(=O)N[C@H](C(=O)O)CSC3`, the values for the concentration at 100 h in [1] and in data set [5] were 8 µM and 45 µM, respectively. For the same molecule, the half-life at 4 µM in data set [2] is over 24 h. In addition, the Activity entry in the data set with Cynomolgus monkey and in the data set on Rattus norvegicus [7] was “Non-Toxic” each time. In data set [3], this molecule came in with a half-life of 0.8 h. Besides, the clearance in data set [4] came out at 6.2 mL/min/kg. Further, the half-life at 1 µM in data set [6] was over 24 h.
By inhibition in vivo is commonly meant the relative decrease from the control value, in per cent. As to `CC(=O)N[C@H]1CSCc2cc3cc(c2)CSC[C@H](C(=O)N[C@@H](C)C(=O)N(C)CC(=O)N(C)CC(=O)N(C)CC(=O)N[C@H](CCCNC(=N)N)C(=O)N[C@H](CCCNC(=N)N)C(=O)O)NC(=O)[C@H](CC(C)C)NC(=O)[C@@H]2CCCN2C(=O)[C@H](C)NC(=O)[C@H](CC(=O)O)NC(=O)[C@H](Cc2c[nH]c4ccccc24)NC(=O)[C@@H]2CCCN2C(=O)[C@H](CSC3)NC(=O)[C@H](Cc2c[nH]c3ccccc23)NC(=O)[C@@H]2CCCN2C(=O)[C@H](CC(N)=O)NC(=O)[C@H](Cc2c[nH]c3ccccc23)NC(=O)[C@H]([C@@H](C)O)NC(=O)[C@H](CC(N)=O)NC1=O`, in the data set on Rattus norvegicus [8], the inhibition result was “Dose-dependent effect”. Besides, the inhibition in vivo at 30 mg/kg in the data set on Rattus norvegicus [9] is 64%; in the data set on Rattus norvegicus [10], 59%; with Rattus norvegicus [12], 71%. Moreover, the “inhibition (INH)” value in the data set on Mus musculus was found to be 36%. Besides, the Ki (in data set [11]; on Coagulation factor X) was over 50 µM each time. The same molecule displayed a half-life at 4 µM in data set [2] of over 24 h. Further, the half-life in [3] was found to be 1.3 h. The molecule also yielded a clearance in data set [4] of 8.2 mL/min/kg. In [13], the solubility result was “Soluble”. Besides, the half-life at 1 µM in data set [6] was over 24 h.
With `CC[C@H](C)[C@@H]1NC(=O)[C@H](CC(=O)O)NC(=O)[C@@H]2CCCN2C(=O)[C@H](Cc2ccc(O)cc2)NC(=O)[C@H](Cc2ccc(O)cc2)NC(=O)[C@H](C(C)C)NC(=O)[C@@H]2CSCc3cc(cc(c3)CSC[C@@H](C(=O)N[C@@H](C)C(=O)N(C)CC(=O)N(C)CC(=O)N(C)CC(=O)N[C@H](CCCNC(=N)N)C(=O)N[C@H](CCCNC(=N)N)C(=O)O)NC1=O)CSC[C@H](NC(C)=O)C(=O)N[C@@H](CO)C(=O)N[C@@H](Cc1ccccc1)C(=O)N1CCC1C(=O)N[C@@H](Cc1ccc(O)cc1)C(=O)N[C@@H](CCCCNC(=N)N)C(=O)N2` (stereo not given in full), the Ki was 0.00025 µM at Plasma kallikrein [14], over 50 µM in data set [11], 0.0055 µM on Plasma kallikrein [16] and 23 µM at Coagulation factor X. The Drug uptake in data set [15] came to 1 ng/mL.

Source of the values: ChEMBL document CHEMBL4033799, “Stable and Long-Lasting, Novel Bicyclic Peptide Plasma Kallikrein Inhibitors for the Treatment of Diabetic Macular Edema” (J Med Chem, 2018).
